From PubChem
Jurkat NFkB inh: inhibitors of induced NF-kB luciferase reporter, primary screen, TCR NF-kB activation inhibitor project, cell-based, luminescence, uHTS; inhibition, % at 4 µM; Jurkat, PMA/ionomycin-induced NF-kB luciferase reporter; 0.53% of 330,000 active; in the data active = inhibition above about 50%
aSyn UTR inh: MLPCN primary screen, SNCA 5' untranslated region | alpha-synuclein 5'UTR reporter, inhibitor activity | inhibition, % (tested at 7.5 µM) | 0.82% of 300,000 active; in the data active = inhibition above about 60%;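 note: H4 neuroglioblastoma cells stably carrying SNCA 5'UTR luciferase fusion; 0% = DMSO wells and 100% = positive control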
Mdm2-MdmX inh: inhibitors of human Mdm2-MdmX association, primary screen, cell-based, luminescence, split luciferase, SaOS-2, uHTS; Protein Mdm4 (Homo sapiens) + E3 ubiquitin-protein ligase Mdm2 (Homo sapiens), …; SaOS-2 split-luciferase Mdm2/MdmX complementation; inhibition, % at 8 µM; 3% of 330,000 active; AID 485346, 2010;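 active = inhibition of at least 50% at 8 µM in the primary screen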
Target sequence (O15151 whole entry, looked up): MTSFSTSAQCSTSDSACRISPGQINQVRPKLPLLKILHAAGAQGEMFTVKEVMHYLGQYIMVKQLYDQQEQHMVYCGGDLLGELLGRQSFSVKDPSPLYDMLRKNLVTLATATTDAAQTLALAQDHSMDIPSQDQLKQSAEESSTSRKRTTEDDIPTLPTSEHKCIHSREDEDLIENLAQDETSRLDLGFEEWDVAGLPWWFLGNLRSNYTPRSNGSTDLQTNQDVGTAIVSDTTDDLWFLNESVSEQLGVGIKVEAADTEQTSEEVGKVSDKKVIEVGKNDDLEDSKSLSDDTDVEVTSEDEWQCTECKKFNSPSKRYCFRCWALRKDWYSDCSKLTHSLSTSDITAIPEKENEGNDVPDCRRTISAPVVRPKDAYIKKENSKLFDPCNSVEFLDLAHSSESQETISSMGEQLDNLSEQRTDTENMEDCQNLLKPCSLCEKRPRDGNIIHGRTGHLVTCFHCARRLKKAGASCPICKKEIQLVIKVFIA
Target sequence (Q00987 whole entry, looked up): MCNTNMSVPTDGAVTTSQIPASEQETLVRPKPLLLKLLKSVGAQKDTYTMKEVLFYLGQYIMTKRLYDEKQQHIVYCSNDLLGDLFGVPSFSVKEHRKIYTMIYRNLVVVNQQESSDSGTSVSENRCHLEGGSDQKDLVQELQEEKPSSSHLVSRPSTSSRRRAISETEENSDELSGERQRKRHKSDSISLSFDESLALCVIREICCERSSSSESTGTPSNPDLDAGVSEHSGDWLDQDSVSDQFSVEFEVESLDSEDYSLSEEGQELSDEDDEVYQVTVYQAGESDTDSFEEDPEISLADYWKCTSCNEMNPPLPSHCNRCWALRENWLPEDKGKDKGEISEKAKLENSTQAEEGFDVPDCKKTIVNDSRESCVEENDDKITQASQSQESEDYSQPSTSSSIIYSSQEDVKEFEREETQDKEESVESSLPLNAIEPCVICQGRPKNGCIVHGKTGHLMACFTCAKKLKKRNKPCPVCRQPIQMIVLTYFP
697 NFkB inh: inhibitors of PMA/ionomycin-induced NF-kB reporter, 697 cells, primary screen, B-cell NF-kB inhibitor project, cell-based, luminescence, uHTS; 697 B-cell NF-kB luciferase reporter, 16 h; inhibition, % at 4 µM; 0.33% of 330,000 active; AID 435022, 2010; in the data active = inhibition above about 35%
VIM-2 inhibitor: VIM-2 metallo-beta-lactamase inhibitors, primary screen, biochemical, epi-absorbance readout, Pseudomonas aeruginosa enzyme. purified VIM-2, nitrocefin hydrolysis, epi-absorbance fluorescence. inhibition, % at 5.6 µM. 0.89% of 290,000 active;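 active = inhibition above the mean of all tested compounds plus 3 SD, cutoff set per screening run, cut at about 7.5% in these data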;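 note: red hydrolysis product quenches plate fluorescence so inhibitors raise well fluorescence; 0% = enzyme with DMSO and 100% = DMSO without enzyme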
IMP-1 inh: IMP-1 metallo-beta-lactamase inhibitors, primary screen, biochemical, epi-absorbance readout, Pseudomonas aeruginosa enzyme; 0.45% of 290,000 active; metallo-beta-lactamase IMP-1 (Pseudomonas aeruginosa); purified IMP-1, nitrocefin hydrolysis, epi-absorbance fluorescence; inhibition, % at 5.6 µM;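 active = inhibition above the mean plus 3 SD of all compounds in the same screening run, cut at about 4.5% in these data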;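 note: 0% = IMP-1 with DMSO and 100% = DMSO wells lacking enzyme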
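System: Purified recombinant IMP-1 metallo-beta-lactamase enzyme | Measured by: Fluorescence quenching readout, ex 480/em 530 nm | Replication: Singlicate | Incubation: 15 min preincubation plus 25 min reaction at 25 °C | Evaluation: Percent inhibition from optical density relative to buffer-blank wells | Benchmarks: DMSO with and without IMP-1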
* hit, by the source's call. A selection: hits, their analogues and other compounds. The true share with any hit is near 4.7%.

Results for CCCCn1c(N)c(N(CC(C)C)C(=O)c2cc(-c3ccco3)nc3ccccc23)c(=O)[nH]c1=O ?
Jurkat NFkB inh: 13.5; aSyn UTR inh: 8.8; Mdm2-MdmX inh: 10.0; 697 NFkB inh: 6.8

Results for CC1CN(CCCCOc2ccc(Cl)c3ccccc23)CC(C)O1 (stereo unspecified) ?
Jurkat NFkB inh: -9.4; aSyn UTR inh: 8.8; Mdm2-MdmX inh: 18.0; 697 NFkB inh: -5.2; VIM-2 inhibitor: 1.0; IMP-1 inh: 4.5*

Results for CN(C)c1ccc(/C=C/C(=O)c2cccc(Br)c2)cc1 ?
Jurkat NFkB inh: -5.5; aSyn UTR inh: -46.4; Mdm2-MdmX inh: 14.5; 697 NFkB inh: -12.7; VIM-2 inhibitor: 5.9; IMP-1 inh: 8.3*

What do the screens show for `O=C(Nc1cccc(C(F)(F)F)c1)Oc1ccc(Cl)c2cccnc12`?
aSyn UTR inh: 75.1*; VIM-2 inhibitor: 0.1; IMP-1 inh: 0.0

Results for O=S(=O)(CCN1CCCCC1)Oc1ccc(Cl)cc1Cl ?
Jurkat NFkB inh: -2.9; aSyn UTR inh: -3.2; Mdm2-MdmX inh: -8.2; 697 NFkB inh: 3.4; VIM-2 inhibitor: -0.4; IMP-1 inh: -3.0

Results for Cc1ccc(C(=O)NNCC(=O)Nc2ccc(Cl)cc2F)cc1 ?
Jurkat NFkB inh: 2.6; Mdm2-MdmX inh: -0.2; 697 NFkB inh: 0.1

How did COc1ccc(NC(=O)C2CCCC2)cc1S(=O)(=O)N1CCOCC1 do in these assays?
Jurkat NFkB inh: 20.6; Mdm2-MdmX inh: 5.7; 697 NFkB inh: 18.4

Results for COc1cccc(Nc2cc(C)nc3nc(C)nn23)c1 ?
Jurkat NFkB inh: -5.2; aSyn UTR inh: 7.0; Mdm2-MdmX inh: 13.6; 697 NFkB inh: -13.9; VIM-2 inhibitor: 10.8*; IMP-1 inh: -0.6

How did COc1ccc(OC)c(-c2csc(N(CC3CCCO3)C(=O)Cc3ccccc3)n2)c1 (stereo unspecified) do in these assays?
Jurkat NFkB inh: 3.3; aSyn UTR inh: 42.4; Mdm2-MdmX inh: 29.4; 697 NFkB inh: 4.1; VIM-2 inhibitor: -0.9; IMP-1 inh: -2.0

Results for Oc1sc(C=Nc2ccc(F)cc2)c2ccccc12 ?
Jurkat NFkB inh: -76.2; aSyn UTR inh: -227.2; Mdm2-MdmX inh: -103.2; 697 NFkB inh: -87.6; VIM-2 inhibitor: 5.7; IMP-1 inh: 12.7*

Results for CCOC(=O)CNc1nc(OCC#N)nc(N2CCOCC2)n1 ?
Jurkat NFkB inh: 2.0; aSyn UTR inh: 18.1; Mdm2-MdmX inh: 6.7; 697 NFkB inh: 2.1; VIM-2 inhibitor: -1.6; IMP-1 inh: 20.0*

How did O=C(CC1SC(=O)N(c2ccccc2)C1=O)Nc1cccc2ccccc12 (stereo unspecified) do in these assays?
Jurkat NFkB inh: -5.5; aSyn UTR inh: -20.1; Mdm2-MdmX inh: -0.9; 697 NFkB inh: -4.3; VIM-2 inhibitor: -0.3; IMP-1 inh: 4.8*

Results for CCCCCC(=O)Nc1nc(C)c(-c2csc(Nc3cc(Cl)ccc3C)n2)s1 ?
Jurkat NFkB inh: 3.3; aSyn UTR inh: -16.5; Mdm2-MdmX inh: 4.8; 697 NFkB inh: 5.9; VIM-2 inhibitor: -5.6; IMP-1 inh: 11.6*

How did C=CCn1c(SCC(C)=O)nc2scc(-c3ccco3)c2c1=O do in these assays?
Jurkat NFkB inh: -3.7; aSyn UTR inh: 15.7; Mdm2-MdmX inh: 6.5; 697 NFkB inh: -11.6; VIM-2 inhibitor: 4.2; IMP-1 inh: 15.5*

How did O=C(Nc1ccc(-c2nc3ccccc3[nH]2)cc1)C1CCCO1 (stereo unspecified) do in these assays?
Jurkat NFkB inh: -89.5; aSyn UTR inh: 76.7*; Mdm2-MdmX inh: -87.1; 697 NFkB inh: -122.4; VIM-2 inhibitor: -5.4; IMP-1 inh: -2.9

What do the screens show for `O=C(C1=C(O)C(=O)N(CCc2ccccc2)C1c1cccnc1)c1ccco1` (stereo unspecified)?
Jurkat NFkB inh: -3.2; aSyn UTR inh: 8.8; Mdm2-MdmX inh: 10.4; 697 NFkB inh: 3.6; VIM-2 inhibitor: 4.0; IMP-1 inh: 5.9*
